APP 5'UTR act = activators of APP 5'UTR luciferase reporter, primary screen, SH-SY5Y cells; SH-SY5Y APP 5'UTR luciferase reporter, luminescence; zero percent = DMSO vehicle wells; 190,000 tested, 1% active; activation, % at 2 µM;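 active = activation above a set limit, based on mean plus 3 SD of controls, cut at about 140% in these data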
NF-kB expr up = activators of NF-kB expression in neurons, primary screen, cell-based, HTS | human neuronal cells, NF-kB reporter expression; stronger effect = higher value | fold change at 12.5 µM | 190,000 tested, 1.6% active; in the data active = fold change above about 3.3
STAT3 activator = IL-6 driven STAT3 reporter potentiators, primary screen, U3A cells, luciferase, luminescence, MLSCN library; activation (% of control), % at 5.6 µM; IL-6 STAT3-luciferase reporter; 100% = signal with IL-6 EC80 alone; 190,000 tested, 0.91% active;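 active = activation above the screen-wide mean of compound activation plus 3 SD, cut at about 130% in these data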;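 note: 0% = background luminescence of wells with medium and substrate only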
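Assay system – human STAT1-deficient U3A cells with stable STAT3-luciferase reporter · Also added – IL-6 (33 ng/mL) · Schedule – compound 1 h, then IL-6 6 h at 37 °C · Technique – reporter luminescence signal · Evaluation – % activation versus median of IL-6-stimulated wells · Benchmarks – IL-6-only wells as 100% reference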
STAT3 inh = IL-6 driven STAT3 reporter inhibitors, primary screen, U3A cells, luciferase, luminescence, MLSCN library | IL-6 STAT3-luciferase reporter; host cell line lacks STAT1 | inhibition, % at 5.5 µM | 190,000 tested, 0.89% active | AID 862, 2007;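 active = inhibition above the mean inhibition across all screened compounds plus 3 SD, cut at about 44% in these data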;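 note: 0% = DMSO only wells and 100% = 100 µM nifuroxazide control wells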
STAT1 act = STAT1 signaling activators, primary screen, cell-based, HTS, luciferase reporter. activation (% of control), % at 5.5 µM. NIH 3T3 STAT1-luciferase reporter, IFN-gamma, luminescence; 100% = IFN-gamma alone, no compound. 200,000 tested, 2.6% active. AID 932, 2007;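 active = activation above the screen-wide mean activation plus 3 SD, cut at about 130% in these data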;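 note: raw ratio to IFN-gamma control signal so 100% means no change and 0% no light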
STAT1 blocker = STAT1 signaling inhibitors, primary screen, cell-based, HTS, luciferase reporter; inhibition, % at 5.5 µM; 200,000 tested, 0.35% active; NIH 3T3 STAT1-luciferase reporter, IFN-gamma, luminescence;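 active = inhibition above a set limit, the mean inhibition across all tested compounds plus 3 SD, cut at about 34% in these data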;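 note: 0% = IFN-gamma with DMSO and 100% = IFN-gamma with 300 µM nifuroxazide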
Active calls of the source: *; nt = no result shown. In the library only some 4.9% were active in any assay of this set; here they are far more common.

SMILES | APP 5'UTR act | NF-kB expr up | STAT3 activator | STAT3 inh | STAT1 act | STAT1 blocker
Cc1nn(-c2nc3ccccc3[nH]2)c(=O)c2ccccc12 | -74.1 | 0.29 | 7.7 | 111.6* | 9.0 | 97.2*
Cc1ccc(C(=O)NCC(=O)OCc2csc(-c3ccccc3)n2)cc1 | 4.1 | 1.2 | 92.8 | 4.6 | 103.2 | -3.5
O=C(N/N=C/c1ccccc1Cl)c1cccc(F)c1 | 70.5 | 2.1 | 109.1 | -0.3 | 148.5* | -53.9
COCCN(C(=O)CSc1nc2nc(C)cc(C)n2n1)c1c(N)n(Cc2ccccc2)c(=O)[nH]c1=O | 5.4 | 1.51 | 108.5 | -7.6 | 100.8 | -2.6
Cc1cc(C)cc(NC(=O)CSc2nnc(-c3ccccc3C)o2)c1 | 40.9 | 4.19* | 84.4 | 25.7 | 95.5 | 5.0
COc1ccc(NC(=O)c2cc([N+](=O)[O-])ccc2O)cc1 | -12.4 | nt | 10.6 | 104.8* | 14.0 | 93.8*
COCCSc1nnc(NC(=O)c2ccc(NC(=O)C(C)C)cc2)s1 | 15.1 | 1.04 | 112.6 | -14.3 | 106.5 | -8.1
CCC(C)NC(=O)[C@H](CSCc1ccccc1)N1Cc2ccccc2C1=O (some centres undefined) | -6.0 | 0.93 | 108.5 | -10.0 | 90.8 | 10.2
C(=N\Nc1nc(-c2ccccc2)cs1)/c1ccncc1 | 91.6 | 2.94 | 97.4 | 6.4 | 149.2* | -55.7
Cc1ccccc1/C(N)=N/OC(=O)/C=C/c1ccccc1 | 86.3 | 3.88* | 100.2 | -3.3 | 122.9 | -24.8
CC(CN1CCOCC1)OC(=O)c1ccc2c(c1)OCCO2 (centres undefined) | 32.9 | 2.05 | 122.2 | -17.9 | 137.5* | -41.9
Cc1ccc(NC(=O)c2cc(C)on2)cc1 | 82.3 | 3.33* | 71.2 | 37.4 | 129.6* | -32.4
CNc1oc(-c2ccccc2)nc1C#N | 20.1 | 1.18 | 90.2 | 16.1 | 102.1 | -0.8
Cc1nonc1C(=O)N/N=C/c1ccccc1 | 20.1 | 1.09 | 110.3 | -12.0 | 132.4* | -33.9
O=C(O)C(=O)/C(=C\c1ccccc1)c1ccc2ccccc2n1 | 128.9 | 1.57 | 168.8* | -82.4 | 144.2* | -47.9
CCc1c(C)sc(NC(=O)C2CC2c2ccccc2)c1C(N)=O (centres undefined) | 3.7 | 1.49 | 134.1* | -33.2 | 107.1 | -7.7
CCNc1nc(SC(C(C)=O)C(C)=O)nc(N(C)C)n1 | 8.1 | 1.04 | 112.6 | -13.7 | 101.9 | -2.9
Cc1c(N=C(N)/N=C(\N)Nc2ccc(Br)cc2)c(=O)n(-c2ccccc2)n1C | -3.9 | 1.27 | 103.2 | -3.7 | 106.2 | -7.1
COc1ccc(-c2cc(CNC(=O)CN(C)Cc3ccccc3)on2)cc1 | 1.5 | 1.06 | 99.3 | 12.0 | 99.9 | 0.1
CCc1ccc(NC(=O)CN2CCc3ccccc3C2)cc1 | 8.8 | 0.86 | 110.1 | -10.6 | 100.6 | -0.6
Cc1ccc(/C(N)=N/OC(=O)c2ccco2)cc1 | 162.0* | 5.2* | 76.7 | 30.7 | 94.3 | 6.2
CCOC(=O)c1c(NC(=O)CSc2c[nH]c3ccccc23)sc2c1CCC2 | -13.5 | 4.04* | 106.7 | -7.9 | 97.0 | 3.3
O=C(O)C(=O)/C(=C\c1ccc([N+](=O)[O-])cc1)c1ccc2ccccc2n1 | 116.6 | 1.2 | 94.2 | 9.2 | 149.8* | -57.8
Cc1nc(Nc2nc(=O)c3ccccc3n2C)nc2c(C)cccc12 | 16.1 | nt | 141.5* | -39.9 | 99.3 | 0.8
Cc1cccc(C(=O)Nc2cccc(-c3ccc4nncn4n3)c2)c1 | -9.4 | 0.77 | 96.4 | 8.8 | 79.4 | 21.7
SMILES | APP 5'UTR act | NF-kB expr up | STAT3 activator | STAT3 inh | STAT1 act | STAT1 blocker
COc1ccc2cnn(CCOc3ccccc3)c(=O)c2c1OC | 176.2* | 3.63* | 73.7 | 34.6 | 146.5* | -50.8
COc1ccc2c(=O)c(-c3ccccc3)coc2c1 | 158.4* | 7.31* | 76.1 | 31.0 | 129.8* | -33.8
COc1cc(CO)cc(Br)c1OCc1cccnc1 | 5.3 | 0.93 | 101.9 | 2.1 | 97.0 | 4.5
N#CC(c1ccccc1)N(CCCCl)C(=O)c1ccccc1 (centres undefined) | -0.1 | 0.86 | 106.9 | -4.2 | 100.5 | -0.5
CCc1ccc(NC(=O)c2cc(CC(C)C)on2)cc1 | 7.6 | 2.58 | 105.5 | -6.6 | 126.8 | -27.5
N#C/C(=C\c1cn(-c2ccccc2)nc1-c1cccnc1)c1nnc2n1CCCCC2 | -1.9 | 0.45 | 88.7 | 19.5 | 93.4 | 7.1
CCN(CC)c1ccc2cc(-c3nc(-c4ccc(OC)cc4)cs3)c(=O)oc2c1 | 9.8 | 1.02 | 93.0 | 10.5 | 98.7 | 1.5
CCCn1c(SCC(=O)Nc2nnc(CC)s2)nnc1-c1ccncc1 | 2.5 | 1.01 | 99.8 | 4.6 | 101.7 | -3.5
CCOc1ccc(-c2nc3ccccc3c(=O)o2)cc1 | 112.3 | 6.3* | 100.6 | 4.9 | 120.7 | -22.5
CC(=O)Oc1ccc2c(=O)c(-c3ccccc3)coc2c1 | 69.1 | 2.5 | 95.8 | 6.6 | 130.7* | -34.3
CN(Cc1cccs1)C(=O)Cn1cnc2cc([N+](=O)[O-])ccc2c1=O | 8.3 | nt | 99.2 | 6.0 | 99.1 | -0.8
COc1cccc(C(=O)Oc2ccc(N3C(=O)CCC3=O)c(C)c2)c1 | -2.3 | 1.12 | 99.7 | 5.2 | 108.4 | -12.3
COc1cccc([C@@H]2Oc3ccc(OC)cc3C(=O)[C@H]2O)c1 | 145.8* | 5.69* | 94.9 | 3.2 | 97.7 | 2.5
CN1CCN(S(=O)(=O)c2cccc(C(=O)NCc3ccccc3Cl)c2)CC1 | 4.8 | 0.92 | 106.1 | 2.1 | 103.5 | -6.0
Cc1nn(-c2ccc3ccccc3c2)c(=O)c2ccccc12 | 142.4* | 3.21 | 124.3 | -22.8 | 149.2* | -54.6
Cc1ccc(SCc2cc(=O)[nH]c(Nc3nc(C)c4cccc(C)c4n3)n2)cc1 | 5.3 | 0.73 | 90.4 | 15.1 | 94.7 | 5.7
CSc1cccc(NC(=O)/C=C/c2ccco2)c1 | 35.7 | 3.18 | 104.1 | -4.4 | 122.8 | -23.6
O=C(CSc1nc2cc([N+](=O)[O-])ccc2n1-c1ccc(F)cc1)NC1CCS(=O)(=O)C1 (centres undefined) | 3.6 | 1.12 | 111.9 | -13.5 | 108.4 | -9.3
COc1ccc(CNC(=O)COC(=O)[C@H](Cc2c[nH]c3ccccc23)NC(=O)c2cccs2)cc1 | -6.4 | 0.83 | 103.7 | 1.3 | 101.7 | -1.9
Clc1ccc(N/N=C/c2cccnc2)cc1 | 41.2 | 1.83 | 95.9 | 9.7 | 111.4 | -12.6
COc1ccc(/C(N)=N/OC(=O)c2ccco2)cc1 | 182.5* | 0.96 | 55.7 | 56.8* | 49.5 | 53.3*
COc1ccc(-c2cn3cccnc3n2)cc1Br | -4.4 | 1.73 | 91.2 | 13.8 | 106.8 | -7.6
Fc1ccc(/C=C/c2nnc(-c3cccs3)o2)cc1 | 82.5 | 4.17* | 79.3 | 26.9 | 128.9* | -32.4
